Measurements: article PMC6734327 (Heliyon, 2019)

What was measured:
[1] = tested on: MCF-7 (human breast adenocarcinoma); assay: Cytotoxic assay, alamar blue, MCF-7; assay type: cell-based; conditions: MCF7, 72 h, read-out: IC50 MCF-7
Outline: (§1)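 Cells from ATCC, mycoplasma-negative, grown in RPMI 1640 with 10% FBS at 37 °C and 5% CO2. Seeded at 0.7 × 10^5 cells/mL (adherent) or 0.3 × 10^6 cells/mL (suspension), then pre-incubated for 24 h. Test compound in DMSO added for 72 h; doxorubicin was the positive control and DMSO the vehicle control. Resazurin stock (0.312 mg/mL) added 4 h before the end. Absorbance read at 570/595 nm. IC50 taken from non-linear regression of % inhibition versus log concentration.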

[2] = tested on: MRC-5 (human lung fibroblast); assay: Cytotoxic assay, alamar blue, non-cancer MRC-5; assay type: cell-based; conditions: MRC5, 72 h, read-out: IC50 MRC-5
Outline: as §1

[3] = tested on: HepG2 (human hepatocellular carcinoma); assay: Cytotoxic assay, alamar blue, HepG2; assay type: cell-based; conditions: HepG2, 72 h, read-out: IC50 HepG2
Outline: as §1

[4] = tested on: lung cancer (SK-LU-1); conditions: read-out: IC50 SK-LU-1; cited from earlier work
[5] = tested on: prostate cancer (PC-3); conditions: read-out: IC50 PC-3; cited from earlier work
[6] = tested on: breast cancer (MCF7); conditions: read-out: IC50 MCF7; cited from earlier work

SMILES	IC50 [1] [µM]	IC50 [2] [µM]	IC50 [3] [µM]	IC50 [4] [µM]	IC50 [5] [µM]	IC50 [6] [µM]
C[C@]12CC[C@@H]3c4ccc(O)cc4CC[C@H]3[C@@H]1CC[C@@]2(O)c1cn(CC(=O)c2ccccc2)nn1 [3a, 2-(4-((8R,9S,13S,14S,17S)-3,17-dihydroxy-13-methyl-7,8,9,11,12,13,14,15,16,17-decahydro-6H-cyclopenta[a]phenanthren-17-yl)-1H-1,2,3-triazol-1-yl)-1-phenylethan-1-one]	> 54.6	> 54.6	29.7	–	–	–
C[C@]12CC[C@H](O)CC1=CC[C@@H]1[C@@H]2CC[C@]2(C)C(C(=O)Cn3cncn3)=CC[C@@H]12 [3β-hydroxy-21-(1H-1,2,4-triazol-1-yl)pregna-5,16-dien-20-one]	–	–	–	230	17	360
COc1cccc2c1C(=O)c1c(O)c3c(c(O)c1C2=O)C[C@@](O)(C(=O)CO)C[C@@H]3O[C@H]1C[C@H](N)[C@H](O)[C@H](C)O1 [Doxorubicin]	–	2.4	–	–	–	–
